Bioassay records deposited in PubChem by several laboratories.
An excerpt weighted towards active compounds, which were near 4.7% of everything screened.
MT1-MMP act inh – MT1-MMP (human) activation inhibition; P50281; HT1080 RFP-PRO-GFP cells, GFP/RFP ratio fluorescence, overnight; percent of plate control window, DMSO zero; GFP/RFP ratio change, % at 20 µM; actives 0.061% (n = 360,000); AID 651647;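 active = GFP/RFP ratio change of at least 30% with cell ATP level not reduced by more than half and red fluorescence within 50% of control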
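system = RFP-PRO-GFP reporter HT1080 cells | dosing = 20 µM single dose, 1% DMSO | timing = overnight cell settling, then overnight compound exposure, 37 °C, 5% CO2 | read-out basis = GFP/RFP fluorescence ratio | controls = DMSO and RFP-L50D-GFP cell wells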
ADAM10 inh – inhibits human ADAM10 | recombinant ADAM10, EDANS/DABCYL FRET peptide cleavage, 3 h | inhibition, % at 7 µM | actives 0.62% (n = 370,000) | AID 720582;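 active = inhibition above a per-campaign cutoff equal to the mean of compounds falling between control-based bounds plus 3 SD, cut at about 20% in these data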;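 note: 0% = DMSO wells while the 100% control is not disclosed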
Target sequence (O14672 214-748 limits assumed): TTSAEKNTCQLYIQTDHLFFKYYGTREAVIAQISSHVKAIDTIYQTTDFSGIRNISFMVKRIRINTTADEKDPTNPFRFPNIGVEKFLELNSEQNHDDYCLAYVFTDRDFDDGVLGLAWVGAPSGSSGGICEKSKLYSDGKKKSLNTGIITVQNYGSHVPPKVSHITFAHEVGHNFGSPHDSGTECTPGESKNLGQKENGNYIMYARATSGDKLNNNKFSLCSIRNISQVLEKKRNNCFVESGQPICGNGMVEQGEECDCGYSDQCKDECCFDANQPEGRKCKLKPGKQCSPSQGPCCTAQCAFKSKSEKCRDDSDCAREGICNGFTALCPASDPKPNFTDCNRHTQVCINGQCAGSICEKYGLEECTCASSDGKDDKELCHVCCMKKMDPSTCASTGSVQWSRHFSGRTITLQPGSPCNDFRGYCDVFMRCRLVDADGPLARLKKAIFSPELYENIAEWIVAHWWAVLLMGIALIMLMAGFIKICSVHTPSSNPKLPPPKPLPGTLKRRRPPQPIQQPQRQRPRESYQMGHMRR
GRIN3A LBD mod – modulators (binders) of human NR3A ligand-binding domain; NR3A LBD differential scanning fluorimetry, Tm shift; 0% = protein alone, 100% = glycine-bound protein; actives 2.5% (n = 340,000); Tm shift relative to glycine control, % at 25 µM;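 active = melting temperature shift of at least 10% of the positive control shift, at one fixed dose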
MPTP block – permeability transition pore inhibition; isolated mouse mitochondria, Ca2+ swelling absorbance, 30 min; inhibition, % at 10 µM; actives 1.4% (n = 360,000); AID 602449;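 active = inhibition of 50% or more, scaled per plate between neutral and stimulator controls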;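 note: 0% = DMSO wells given calcium and 100% = 1 mM EGTA wells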
SKN-1 inh – C. elegans SKN-1 inhibition; AID 624304; C. elegans VP596 Pgst-4::GFP/RFP ratio, acrylamide-induced, 24 h; inhibition, % at 21.8 µM; actives 0.49% (n = 360,000);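 active = interference check ratio from 0.5 to 1.5 plus GFP to RFP signal ratio inhibition reaching or exceeding a fixed threshold, cut at about 30% in these data, passing the limit was not always enough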
ADAM17 inh – inhibits human ADAM17; P78536; recombinant ADAM17, EDANS/DABCYL FRET peptide cleavage; inhibition, % at 6.95 µM; actives 0.83% (n = 370,000);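 active = inhibition above the mean of compounds lying between control limits plus 3 SD, set per campaign, cut at about 8.5% in these data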;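 note: 0% = DMSO-only wells as the low control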
The depositor's hits bear a star; i = inactive; nt = no result shown; ! = not confirmed by another sample.

SMILES	MT1-MMP act inh	ADAM10 inh	GRIN3A LBD mod	MPTP block	SKN-1 inh	ADAM17 inh
Cc1ccc(S(=O)(=O)N(C)CC(=O)O/N=C(\N)c2ccc([N+](=O)[O-])cc2)cc1	3.7	2.8	21.3*	4.5	10.4	-1.4
c1ccc(N2CCN(c3ccccc3)C2c2cccnc2)cc1	nt	-2.0	10.2*	0.9	-2.9	5.9
Cc1ccc2[nH]c(C(=O)N/N=C/c3ccccc3C(=O)O)c(-c3ccccc3)c2c1	0.5	-2.5	0.0	0.3	1.1	-4.7
CCOC(=O)c1cn(Cc2ccccc2)c2cc(C)nn2c1=O	2.1	-177.7	11.0*	1.3	3.7	-64.0
COc1ccc(OC)c(Nc2nc(-c3cccc([N+](=O)[O-])c3)nc3ccccc23)c1	5.0	6.6	-5.1	2.0	-7.7	1.0
Cc1ccc(SCc2c(C(=O)N/N=C/c3ccccc3)nnn2-c2nonc2N)cc1	1.3	9.9	32.6*	5.0	1.7	0.5
O=C(Nc1nc2ccccc2[nH]1)c1ccc([N+](=O)[O-])cc1	-2.3	4.6	-0.6	-0.4	-4.1	-2.9
CN(C(=S)Nc1ccc(Oc2ccccc2)cc1)C1CCCCC1	3.6	6.7	-30.4	46.3	-7.0	3.1
CCc1ccc(NC(=O)CSc2nc3n[nH]c(C)c3c(=N)n2-c2cccc(OC)c2)cc1	1.8	-29.7	23.1*	-1.1	31.9	-12.9
Cc1ccc(NC(=O)Cn2nnc(C(=O)NCc3cccs3)c2N)cc1F	2.1	-1.8	32.4*	-2.8	17.7	3.2
COCCOC(=O)C1=C(C)N(Cc2ccccc2)C(=O)NC1c1ccc(OC)cc1 (stereo not drawn)	2.1	-3.9	-1.8	-2.2	-17.3	4.6
Nc1nonc1-n1nnc(C(=O)N/N=C/c2ccc(OCc3ccccc3F)cc2)c1CNc1ccccc1	2.1	0.8	34.0*	-1.5	8.6	-3.3
COc1ccc(CCN(C(=S)Nc2ccccc2)C2CC(=O)N(c3ccccc3)C2=O)cc1 (stereo not drawn)	0.5	11.4	16.8*	1.3	10.8	3.8
COc1ccccc1C1Nc2cccc3cccc(c23)N1	10.8	-7.2	-2.1	3.3	0.4	1.6
Cc1ccc2nc(Nc3nc(CSc4nnnn4-c4ccccc4)cc(=O)[nH]3)nc(C)c2c1	-1.1	4.9	3.8	4.8	35.3*	1.7
COc1ccc(/C=C/c2nc(N)nc(-c3ccccc3O)n2)cc1	-1.8	0.7	72.3*	-13.4	2.2	-1.6
COc1cc2cnncc2cc1OC	3.1	-9.3	-0.6	0.9	13.9	-3.2
O=S(=O)(c1ccc(F)cc1)n1ccc(-c2cccc(OCc3c(F)cccc3Cl)c2)n1	-5.6	8.5	1.7	2.2	41.9*	0.7
COc1ccc(N2CCN(C(=O)c3cc4c(-c5cccc(OC)c5)nn(C)c4s3)CC2)cc1	-9.0	11.0	1.3	0.1	35.2*	7.0
O=C1C=C(c2ccc3c(c2)OCO3)C[C@@H](c2ccc3c(c2)OCO3)C1	6.0	-3.0	0.8	1.8	19.8	-1.9
Oc1ccc(C=NCC2COc3ccccc3O2)cc1 (stereo not drawn)	13.3	1.1	0.6	-0.2	6.3	0.5
CNCC(=O)Nc1ccc(OC(F)(F)F)cc1	6.7	-8.3	0.0	2.5	-6.6	-4.8
CN1C[C@@H]2[C@@H]3C(=O)N(C)C(=O)[C@@H]3[C@](C)(C1=O)N2C(=O)c1ccc(F)cc1	-2.5	-3.3	10.3*	-1.1	0.2	-2.9
COc1ccccc1NS(=O)(=O)c1ccc(NC(=O)N2CCCCC2)cc1	4.3	6.1	12.6*	0.1	-11.8	7.9
CC(=O)Nc1ccc(N=Cc2c(O)ccc3ccccc23)cc1	-0.2	2.4	39.4*	2.8	-11.4	1.0
SMILES	MT1-MMP act inh	ADAM10 inh	GRIN3A LBD mod	MPTP block	SKN-1 inh	ADAM17 inh
CCCCOc1ccc(S(=O)(=O)NNC(=O)c2cc3ccccc3o2)cc1	-0.3	6.0	-12.2	35.9	10.0	4.5
Cc1ccc(SCc2c(C(=O)N/N=C/c3ccoc3)nnn2-c2nonc2N)cc1	-0.5	2.1	12.2*	-0.8	21.2	-3.6
COc1ccc(/C=N/NC(=S)Nc2ccccc2)cc1COc1ccc(Br)cc1	7.5	9.2	11.4*	1.7	15.4	0.9
Cn1nccc1NC(=O)Nc1cccc(Cl)c1	1.7	7.0	7.4	20.0	11.6	-1.7
CCCC(=O)Nc1cc(C(=O)N(C)CC(OC)OC)ccc1S(=O)(=O)c1ccc(C)cc1	-0.4	-5.8	0.0	-1.0	-5.1	-4.1
COc1ccc2cc3c(N)nn(C(=O)c4ccc(Cl)c([N+](=O)[O-])c4)c3nc2c1	-13.6	0.1	22.0*	1.2	4.5	1.9
N#Cc1ccsc1NC(=O)c1cccc([N+](=O)[O-])c1	-4.0	-3.5	-4.3	31.3	3.3	0.2
CCOC(=O)c1cnn(CCOC(=O)c2ccc(OC)cc2)c1NC(=O)c1ccc(OC)cc1	5.8	-2.8	16.4*	1.2	-14.4	-0.7
O=C(/C=C/c1ccccc1)Nc1cccc(C(=O)NCCc2ccccc2)c1	4.9	10.9	17.5*	1.5	5.7	-0.7
COc1cccc(NC2=CC(=O)CC(C)(C)C2)c1	10.2	-41.4	0.0	0.3	-5.7	-13.5
CCOc1ccc(-n2c(SCC(=O)Nc3ccccc3CC)nc3n[nH]c(C)c3c2=N)cc1	nt	4.0	nt	nt	nt	-2.4
COc1cc(/C=C2\SC(=S)N(NC(=O)c3ccccc3O)C2=O)ccc1O	-3.0	-7.1	10.6*	14.5	14.4	-1.4
O=C(N/N=C/C=C\c1cccc([N+](=O)[O-])c1)c1cccnc1	9.3	8.4	12.5*	0.2	1.1	-0.4
CN(C)c1ccc(CNC(=O)C2(C)Cc3c(-c4ccc5c(c4)OCO5)ccnc3O2)cc1 (stereo not drawn)	2.6	-17.6	nt	-1.4	2.4	0.7
CC(C)[C@H](NS(=O)(=O)c1ccccc1)C(=O)OCC(=O)NC1CCCCC1	-3.6	-1.5	1.2	0.0	19.0	2.2
O=C(C[C@H]1C(=O)N(Cc2ccccc2)C[C@@H]1Cc1ccccc1)Nc1ccccc1	-2.4	7.9	-8.6	-1.4	-7.7	1.1
COc1ccc(CNC2CCC23CCCCC3)cc1OC (stereo not drawn)	nt	4.8	nt	nt	nt	-2.9
O=C(NCc1ccc(Cl)cc1)c1cc(=O)[nH]c2ccc(S(=O)(=O)N3CCOCC3)cc12	4.7	-7.9	-0.4	0.6	4.5	-6.0
Cc1nc2c(c(=O)c3ccccc3n2C)c(=O)n1C1CCCC1	nt	-0.4	nt	nt	nt	-2.2
CC(CN(C)Cc1ccccc1)OC(=O)c1ccc(F)cc1 (stereo not drawn)	-5.5	-5.8	0.4	0.5	-4.9	-5.7
